Results from article PMC5474437 (EBioMedicine, 2017).

Experiments:
HepG2 cells = assay: Lipid; format: cell-based, human
How it was run: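 HepG2 cells were grown in DMEM with 10% heat-inactivated FCS at 37 °C, 5% CO2. Human LDL (50 μg/ml) was pre-incubated 30 min at 37 °C with peptide (1 μg/ml) or PBS vehicle. Cells were then exposed to LDL for 2 h. Oil Red O staining followed, and the eluted dye gave relative lipid content.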

Apoe−/− HNP1tg/tg mice [1] = assay: Blood cell counts by flow cytometry, HNP1-transgenic mice; format: in vivo, mouse; settings: transgenic HNP1 expression, vs Apoe−/−, high-fat diet 4 weeks, n = 10
How it was run: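 Female Apoe−/− HNP1tg/tg mice and Apoe−/− littermates (C57Bl/6 background, ≥10 backcross generations) fed high-fat diet (21% fat, 0.15% cholesterol) for 4 weeks. Blood red cells were lysed (150 mM NH4Cl, 10 mM KHCO3, 0.1 mM diNaEDTA, pH 7.4) and HBSS-washed. Cells were stained for CD115, CD11b, CD45 and Gr1 and analysed by flow cytometry; absolute counts came from counting beads.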

[2] = tested on: Apoe−/− HNP1tg/tg mice on high-fat diet; assay: Atherosclerotic lesions in aortic root, HNP1-transgenic Apoe−/− mice; format: in vivo, mouse; settings: transgenic HNP1 expression, high-fat diet 4 weeks, Ly6G staining, n=10
How it was run: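 Female Apoe−/− HNP1tg/tg mice (C57Bl/6 background, backcrossed ≥10 generations) fed high-fat diet (21% fat, 0.15% cholesterol) for 4 weeks. Frozen aortic root sections stained with anti-Ly6G (1A8, 1:100), then secondary antibody 30 min at room temperature, with DAPI nuclear counterstain. Images analysed by fluorescence microscopy.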

liver of Ldlr−/− mice = assay: Liver perfusion, Dil-LDL uptake, Ldlr−/− mice; format: in vivo, mouse; settings: Dil-LDL 50 μg/ml with HNP1 10 μg/ml, 20 min, 2 ml/min, n = 3 per group
How it was run: (§1)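 Anaesthetised mice underwent laparotomy with double-ligated vena cava. Portal vein cannulated; liver perfused 20 min at 2 ml/min with DiI-labelled human LDL (50 μg/ml) preincubated with 10 μg/ml peptide in PBS, or PBS alone. Liver minced, filtered (100 μm), spun 500 g 5 min, then 36% Percoll-HBSS 800 g 20 min. Top-phase hepatocytes analysed by flow cytometry as fold over background fluorescence; n = 3 per group, Mann-Whitney test.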

[3] = Plasma HNP1 levels in HNP1-transgenic mice, dot blot; format: in vivo, mouse; settings: Apoe−/− HNP1tg/tg mice, high-fat diet 4 weeks, dot blot against recombinant HNP1
How it was run: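 Plasma from female HNP1-transgenic Apoe−/− mice after 4 weeks high-fat diet was spotted onto nitrocellulose and blocked in 1% non-fat milk/PBS (0.5–1.0 h, RT). Blots were probed overnight at 4 °C with anti-HNP1 (1:5000), washed in PBS/0.05% Tween 20, then given HRP secondary (1:5000, 1 h, RT) and 3 × 15 min washes. ECL chemiluminescence was the read-out.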

Apoe−/− HNP1tg/tg mice [4] = assay: Plasma lipids and FPLC lipoprotein fractions, HNP1-transgenic mice; format: in vivo, mouse; settings: transgenic HNP1 expression
How it was run: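 Female Apoe−/− HNP1tg/tg mice and Apoe−/− littermates were fed high-fat diet (21% fat, 0.15% cholesterol) for 4 weeks. Plasma was stored at −80 °C and triglycerides were measured enzymatically with a kit. For lipoprotein profiles, plasma from 10 animals per group was pooled (0.25 ml) and FPLC gel-filtered on two Superose 6 columns in series.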

[5] = tested on: hepatocytes of C57BL/6 wild-type mice; assay: Liver perfusion, Dil-LDL uptake in hepatocytes, wild-type mice; format: in vivo, mouse; settings: Dil-LDL 50 μg/ml with HNP1 10 μg/ml, 20 min, 2 ml/min, normocholesterolemic WT mice, flow cytometry, n = 3 per group
How it was run: as §1

Apoe−/− mice = assay: Plasma lipids after repeated HNP1 treatment; format: in vivo, mouse; settings: 10 μg every other day i.v., 4 weeks, n = 8–11 per group
How it was run: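 Female Apoe−/− mice on high-fat diet (21% fat, 0.15% cholesterol) for 8 weeks received peptide (10 μg i.v., every other day) or PBS i.v. over the last 4 weeks. Plasma triglycerides were measured enzymatically with a kit. Blood leukocytes were counted by flow cytometry after red cell lysis, using CD115/CD11b/CD45/Gr1 staining and counting beads. n = 8–11 per group; one-way ANOVA with Bonferroni test.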

Lp(a) = settings: ref Bdeir et al., 1999; cited from earlier work
[6] = tested on: plasma cholesterol / lipoproteins of hypercholesterolemic mice; assay: Precipitation of lipid-bound HNP1 from plasma with anti-HNP1 magnetic beads; format: binding, mouse; settings: dot blot of precipitate
How it was run: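 Anti-HNP monoclonal antibody (100 μg) coupled overnight at room temperature to 3.3 × 108 magnetic beads in 1 M ammonium sulfate. Washed beads, at 2 × 109 beads/ml, added to 50 μl plasma from hypercholesterolemic mice incubated with the peptide, then rotated overnight at room temperature. Beads removed; precipitated samples spotted on nitrocellulose and probed by chemiluminescent dot blot with apolipoprotein antibodies.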

mice expressing HNP1 = settings: ref Abu-Fanne et al., 2016, cited from earlier work
[7] = tested on: plasma lipoprotein fractions (VLDL, LDL, HDL); assay: Dot blot of lipoprotein fractions of HNP1-treated mice; format: binding, mouse; settings: HNP1 10 μg i.v., plasma after 24 h
How it was run: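 Apoe−/− mice on high-fat diet received 10 μg i.v.; plasma collected after 24 h, pooled (10 animals per group, 0.25 ml) and fractionated by FPLC gel filtration on two Superose 6 columns in series. Fractions spotted on nitrocellulose, blocked in 1% milk/PBS (0.5–1.0 h, RT), probed overnight at 4 °C with anti-HNP1, ApoA, ApoB or ApoC3 (1:5000), HRP secondary 1:5000 (1 h, RT), ECL chemiluminescence.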

[8] = target: human neutrophil peptide 1 (human); assay: SPR

Substance | HNP1-assisted LDL clearance after LDLR silencing (HepG2 cells; Ldlr siRNA 100 nM, 24 h, HepG2) | LDL uptake by HepG2 (HepG2 cells; human LDL 50 μg/ml, HNP1 1 μg/ml, 2 h, Oil Red O elution) | Blood counts of leukocyte subpopulations (Apoe−/− HNP1tg/tg mice [1]) | Number of lesional neutrophils [2] | LDL uptake in the liver (portal vein perfusion), Ldlr−/− (liver of Ldlr−/− mice) | Plasma HNP1 levels [3] [µg/mL] | HDL-cholesterol (Apoe−/− HNP1tg/tg mice [4]; FPLC, pooled plasma of 10 animals per group) | Plasma triglyceride levels (Apoe−/− HNP1tg/tg mice [4]; high-fat diet 4 weeks, n=10) | LDL uptake in hepatocytes (portal vein perfusion) [5] | Plasma cholesterol levels after repeated treatment (Apoe−/− mice; vs baseline, PBS not different from baseline) | Plasma triglyceride levels and blood leukocyte counts after repeated treatment (Apoe−/− mice) | Interaction with Lp(a) (Lp(a)) | Apolipoproteins in anti-HNP1 precipitate [6] | Total cholesterol and LDL plasma levels in mice expressing HNP1 (mice expressing HNP1; normocholesterolemic) | Lipid deposits in mice with transgenic HNP1 expression (mice expressing HNP1; prolonged periods of high fat diet feeding) | Detection of HNP1 in lipoprotein fractions ([7]; FPLC fractions, dot blot) | Apolipoproteins in HNP1-positive fractions ([7]; antibodies to ApoA1, ApoB, ApoC3) | Kd [8] [nM]
human neutrophil peptide 1 [HNP1] | silencing of LDLR abrogated HNP1-assisted LDL clearance | strongly enhanced LDL uptake | comparable between the groups | The number of lesional neutrophils was not affected | failed to stimulate LDL uptake in the liver | 0.5 to 1 | HDL-cholesterol remained unaffected | triglyceride levels remained unaffected | vast increase of LDL uptake in hepatocytes | lowered plasma cholesterol levels below baseline levels | not affected by HNP1 treatment | shown to interact with Lp(a) | precipitate stained positive for ApoB and ApoC3 | total cholesterol levels as well as LDL plasma levels were reduced in mice expressing HNP1 | facilitated the development of very small lipid deposits | only detected in VLDL and LDL fractions but not in HDL fractions | ApoB and ApoC3 were detected but not ApoA1 | 
human ApoB (from UniProt P04114 28-4563) (natural protein) |  |  |  |  |  |  |  |  |  |  |  |  |  |  |  |  |  | 2.45
human ApoC3 (from UniProt P02656 21-99) (natural protein) |  |  |  |  |  |  |  |  |  |  |  |  |  |  |  |  |  | 0.0358
